Laboratory results from ChEMBL document CHEMBL4196064, “Identification of Pyrazolo[3,4-e][1,4]thiazepin based CYP51 inhibitors as potential Chagas disease therapeutic alternative: In vitro and in vivo evaluation, binding mode prediction and SAR exploration” (Eur J Med Chem, 2018).
Active and inactive are the calls of the source. The calls are words filed in the database; no cut-off is given here.

Tested on: Trypanosoma cruzi
Assay: Antitrypanosomal activity against bloodstream trypomastigote stage of Trypanosoma cruzi Y infected in Swiss Webster mouse assessed as reduction in parasitemia at 5 mg/kg, ip administered daily on day 5 to 9 post infection relative to control
Type: functional
Settings: not given
In short: (§1)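 Male Swiss Webster mice (18–20 g) infected i.p. with 10^4 Y strain bloodstream trypomastigotes. Treatment given days 5–9 post infection: test compound i.p. 5–20 mg/kg/day (0.1 mL, DMSO then 20% Trappsol) or Bz 100 mg/kg/day p.o. (3% Tween 80 in water). Controls infected, vehicle only. Parasitemia counted by Pizzi-Brener in 5 µL tail blood; mortality checked daily to 30 days post treatment.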
With `Cc1cccc(COc2ccc([C@H]3S[C@@H](C)C(=O)Nc4[nH]nc(C)c43)cc2)c1` the Activity was “inactive”.

Tested on: Trypanosoma cruzi
Assay: Antitrypanosomal activity against bloodstream trypomastigote stage of Trypanosoma cruzi Y infected in Swiss Webster mouse assessed as increase in mouse survival at 5 to 20 mg/kg, ip administered daily on day 5 to 9 measured daily until 30 days post dose relative to control
Type: functional, organism-based
Settings: not given
In short: as §1
With `Cc1cccc(COc2ccc([C@H]3S[C@@H](C)C(=O)Nc4[nH]nc(C)c43)cc2)c1` the Activity was “inactive”.

Tested on: Trypanosoma cruzi
Assay: Antitrypanosomal activity against bloodstream trypomastigote stage of Trypanosoma cruzi Y measured after 24 hrs by light microscopic analysis
Type: functional, organism-based
Settings: not given
In short: (§2)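 Y strain bloodstream trypomastigotes from heart puncture of infected mice, at 5x10⁶/mL in RPMI 1640 with 5% FBS. Incubated at 37℃ with 0–50 µM for 2 or 24 h. […] Mean ± SD.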
With `Cc1n[nH]c2c1[C@@H](c1ccc(OCc3ccccc3F)cc1)S[C@@H](C)C(=O)N2` the EC50 was > 50 µM.
Compound `Cc1cccc(COc2ccc([C@H]3S[C@@H](C)C(=O)Nc4[nH]nc(C)c43)cc2)c1` has an EC50 of 20.6 µM.
Work on `Cc1ccccc1COc1ccc([C@H]2S[C@@H](C)C(=O)Nc3[nH]nc(C)c32)cc1` yielded an EC50 of 38.6 µM.
For `COc1cc([C@H]2S[C@@H](C)C(=O)Nc3[nH]nc(C)c32)ccc1OCc1ccc(Cl)cc1`, the EC50 was 39.4 µM.

Tested on: not listed separately
Assay: Selectivity index, ratio of LC50 for mouse L929 cells by Alamarblue assay to EC50 for Trypanosoma cruzi Tulahuen trypomastigote forms
Type: toxicity
Settings: read-out: Selectivity Index
For `Cc1n[nH]c2c1[C@@H](c1ccc(OCc3ccccc3F)cc1)S[C@@H](C)C(=O)N2`, the selectivity ratio was > 38.
`Cc1cccc(COc2ccc([C@H]3S[C@@H](C)C(=O)Nc4[nH]nc(C)c43)cc2)c1` showed a selectivity ratio of 36.6.
For `Cc1ccccc1COc1ccc([C@H]2S[C@@H](C)C(=O)Nc3[nH]nc(C)c32)cc1`, the selectivity ratio was 50.4.
With `COc1cc([C@H]2S[C@@H](C)C(=O)Nc3[nH]nc(C)c32)ccc1OCc1ccc(Cl)cc1` the selectivity ratio was 4.7.

Tested on: not listed separately
Assay: Selectivity index, ratio of LC50 for mouse L929 cells by light microscopic analysis to EC50 for Trypanosoma cruzi Tulahuen trypomastigote forms
Type: toxicity
Settings: read-out: Selectivity Index
For `Cc1n[nH]c2c1[C@@H](c1ccc(OCc3ccccc3F)cc1)S[C@@H](C)C(=O)N2`, the selectivity ratio was > 38.
`Cc1cccc(COc2ccc([C@H]3S[C@@H](C)C(=O)Nc4[nH]nc(C)c43)cc2)c1` gave a selectivity ratio of 36.6.
For `Cc1ccccc1COc1ccc([C@H]2S[C@@H](C)C(=O)Nc3[nH]nc(C)c32)cc1`, the selectivity ratio was 50.4.
In the case of `COc1cc([C@H]2S[C@@H](C)C(=O)Nc3[nH]nc(C)c32)ccc1OCc1ccc(Cl)cc1`, the selectivity ratio is reported as 4.7.

Tested on: Trypanosoma cruzi
Assay: Antitrypanosomal activity against Trypanosoma cruzi Tulahuen trypomastigote forms infected in mouse L929 cells assessed as reduction in infection level at 10 to 12 uM after 96 hrs by beta-galactosidase reporter gene assay relative to control
Type: functional
Set-up: scale not given: the % may be the effect or the level left
Settings: not given
In short: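 L929 cells infected 2 h with tissue culture-derived β-galactosidase-expressing Tulahuen trypomastigotes at 10:1 parasite/host cell ratio, rinsed, and held 48 h at 37℃. Single fixed concentration (10-12 µM) then applied, 96 h. Absorbance read at 570 nm; growth inhibition expressed relative to untreated cells. DMSO not above 0.6 %.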
Work on `Cc1n[nH]c2c1[C@@H](c1ccc(OCc3ccccc3F)cc1)S[C@@H](C)C(=O)N2` yielded an Activity of 63.64%.
In the case of `Cc1cccc(COc2ccc([C@H]3S[C@@H](C)C(=O)Nc4[nH]nc(C)c43)cc2)c1`, the Activity is reported as 89.25%.
In the case of `Cc1ccccc1COc1ccc([C@H]2S[C@@H](C)C(=O)Nc3[nH]nc(C)c32)cc1`, the Activity is reported as 69.14%.
In the case of `COc1cc([C@H]2S[C@@H](C)C(=O)Nc3[nH]nc(C)c32)ccc1OCc1ccc(Cl)cc1`, the Activity is reported as 53.94%.

Tested on: not listed separately
Assay: Cytotoxicity against mouse L929 cells assessed as reduction in cell viability after 96 hrs by light microscopic analysis
Type: cell-based
Settings: read-out: LC50
In short: (§3)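 L929 fibroblasts (4x10^3 cells/well) in RPMI 1640 with 10% FBS, incubated at 37°C with increasing concentrations for 96 h. Viability was read with AlamarBlue (6 h incubation, absorbance at 600 nm) and confirmed by light microscopy.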
For `Cc1n[nH]c2c1[C@@H](c1ccc(OCc3ccccc3F)cc1)S[C@@H](C)C(=O)N2`, the CC50 at 96 h was > 200 µM.
With `Cc1cccc(COc2ccc([C@H]3S[C@@H](C)C(=O)Nc4[nH]nc(C)c43)cc2)c1` the CC50 at 96 h was 98.9 µM.
`Cc1ccccc1COc1ccc([C@H]2S[C@@H](C)C(=O)Nc3[nH]nc(C)c32)cc1` showed a CC50 at 96 h of 111 µM.
Work on `COc1cc([C@H]2S[C@@H](C)C(=O)Nc3[nH]nc(C)c32)ccc1OCc1ccc(Cl)cc1` yielded a CC50 at 96 h of 50.6 µM.

Tested on: Trypanosoma cruzi
Assay: Antitrypanosomal activity against Trypanosoma cruzi Tulahuen trypomastigote forms infected in mouse L929 cells assessed as reduction in parasite load after 96 hrs by beta-galactosidase reporter gene assay
Type: functional, organism-based
Settings: L929, 96 h
In short: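 L929 cells infected 2 h with tissue culture-derived Tulahuen β-galactosidase trypomastigotes (10:1 parasite/host cell), rinsed with saline, and left 48 h at 37℃. Increasing non-toxic concentrations applied for 96 h. Absorbance read at 570 nm, % growth inhibition versus untreated cells, EC50 derived; mean ± SD. DMSO not above 0.6 %.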
For `Cc1n[nH]c2c1[C@@H](c1ccc(OCc3ccccc3F)cc1)S[C@@H](C)C(=O)N2`, the EC50 was 5.3 µM.
`Cc1cccc(COc2ccc([C@H]3S[C@@H](C)C(=O)Nc4[nH]nc(C)c43)cc2)c1` gave an EC50 of 2.7 µM.
For `Cc1ccccc1COc1ccc([C@H]2S[C@@H](C)C(=O)Nc3[nH]nc(C)c32)cc1`, the EC50 was 2.2 µM.
With `COc1cc([C@H]2S[C@@H](C)C(=O)Nc3[nH]nc(C)c32)ccc1OCc1ccc(Cl)cc1` the EC50 was 10.8 µM.

Tested on: not listed separately
Assay: Selectivity index, ratio of LC50 for Swiss Webster mouse cardiac cells by prestoblue assay to EC50 for bloodstream trypomastigote stage of Trypanosoma cruzi Y measured after 24 hrs
Type: toxicity
Settings: read-out: Selectivity Index
In short: (§4)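 The ratio is cardiac-cell LC50 (24 h) over the 24 h EC50 against Y-strain bloodstream trypomastigotes. Trypomastigotes (5x10^6/mL) were exposed to 0-50 µM at 37°C in RPMI with 5% FBS. Surviving parasites were counted in a Neubauer chamber, and the EC50 is the concentration halving the parasite number.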
In the case of `Cc1n[nH]c2c1[C@@H](c1ccc(OCc3ccccc3F)cc1)S[C@@H](C)C(=O)N2`, the selectivity ratio at 24 h is reported as > 4.
Compound `Cc1cccc(COc2ccc([C@H]3S[C@@H](C)C(=O)Nc4[nH]nc(C)c43)cc2)c1` has a selectivity ratio at 24 h of 3.2.
In the case of `Cc1ccccc1COc1ccc([C@H]2S[C@@H](C)C(=O)Nc3[nH]nc(C)c32)cc1`, the selectivity ratio at 24 h is reported as > 5.2.

Tested on: Trypanosoma cruzi
Assay: Antitrypanosomal activity against bloodstream trypomastigote stage of Trypanosoma cruzi Y infected in Swiss Webster mouse assessed as reduction in parasitemia at 20 mg/kg, ip administered daily on day 5 to 9 post infection relative to control
Type: functional
Settings: not given
In short: as §1
With `Cc1cccc(COc2ccc([C@H]3S[C@@H](C)C(=O)Nc4[nH]nc(C)c43)cc2)c1` the Activity was “inactive”.

Tested on: not listed separately
Assay: Cytotoxicity against Swiss Webster mouse cardiac cells assessed as reduction in cell viability after 24 hrs by light microscopic analysis
Type: cell-based, Cardiac Muscle Cell
Settings: read-out: LC50
In short: (§5)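 Primary cardiac cells from Swiss Webster mouse embryos, cultured at 37°C in DMEM with 5% FBS, CaCl2, glutamine and chick embryo extract. Uninfected cultures were exposed to increasing concentrations for 24 h. Viability was read with PrestoBlue (5 h incubation, absorbance at 570 nm) and checked by light microscopy for morphology.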
In the case of `Cc1n[nH]c2c1[C@@H](c1ccc(OCc3ccccc3F)cc1)S[C@@H](C)C(=O)N2`, the CC50 at 24 h is reported as > 200 µM.
With `Cc1cccc(COc2ccc([C@H]3S[C@@H](C)C(=O)Nc4[nH]nc(C)c43)cc2)c1` the CC50 at 24 h was 66 µM.
With `Cc1ccccc1COc1ccc([C@H]2S[C@@H](C)C(=O)Nc3[nH]nc(C)c32)cc1` the CC50 at 24 h was > 200 µM.

Tested on: not listed separately
Assay: Cytotoxicity against mouse L929 cells assessed as reduction in cell viability after 96 hrs by Alamarblue assay
Type: cell-based
Settings: read-out: LC50
In short: as §3
In the case of `Cc1n[nH]c2c1[C@@H](c1ccc(OCc3ccccc3F)cc1)S[C@@H](C)C(=O)N2`, the CC50 at 96 h is reported as > 200 µM.
In the case of `Cc1cccc(COc2ccc([C@H]3S[C@@H](C)C(=O)Nc4[nH]nc(C)c43)cc2)c1`, the CC50 at 96 h is reported as 98.9 µM.
In the case of `Cc1ccccc1COc1ccc([C@H]2S[C@@H](C)C(=O)Nc3[nH]nc(C)c32)cc1`, the CC50 at 96 h is reported as 111 µM.
`COc1cc([C@H]2S[C@@H](C)C(=O)Nc3[nH]nc(C)c32)ccc1OCc1ccc(Cl)cc1` gave a CC50 at 96 h of 50.6 µM.

Tested on: Trypanosoma cruzi
Assay: Antitrypanosomal activity against bloodstream trypomastigote stage of Trypanosoma cruzi Y measured after 2 hrs by light microscopic analysis
Type: functional, organism-based
Settings: not given
In short: as §2
With `Cc1n[nH]c2c1[C@@H](c1ccc(OCc3ccccc3F)cc1)S[C@@H](C)C(=O)N2` the EC50 was > 50 µM.
For `Cc1cccc(COc2ccc([C@H]3S[C@@H](C)C(=O)Nc4[nH]nc(C)c43)cc2)c1`, the EC50 was > 50 µM.
In the case of `Cc1ccccc1COc1ccc([C@H]2S[C@@H](C)C(=O)Nc3[nH]nc(C)c32)cc1`, the EC50 is reported as > 50 µM.
In the case of `COc1cc([C@H]2S[C@@H](C)C(=O)Nc3[nH]nc(C)c32)ccc1OCc1ccc(Cl)cc1`, the EC50 is reported as > 50 µM.

Tested on: Trypanosoma cruzi
Assay: Antitrypanosomal activity against bloodstream trypomastigote stage of Trypanosoma cruzi Y infected in Swiss Webster mouse assessed as reduction in parasitemia at 10 mg/kg, ip administered daily on day 5 to 9 post infection relative to control
Type: functional
Settings: not given
In short: as §1
In the case of `Cc1cccc(COc2ccc([C@H]3S[C@@H](C)C(=O)Nc4[nH]nc(C)c43)cc2)c1`, the Activity is reported as “inactive”.

Tested on: not listed separately
Assay: Selectivity index, ratio of LC50 for Swiss Webster mouse cardiac cells by light microscopic analysis to EC50 for bloodstream trypomastigote stage of Trypanosoma cruzi Y measured after 24 hrs
Type: toxicity
Settings: read-out: Selectivity Index
In short: as §4
With `Cc1n[nH]c2c1[C@@H](c1ccc(OCc3ccccc3F)cc1)S[C@@H](C)C(=O)N2` the selectivity ratio at 24 h was > 4.
`Cc1cccc(COc2ccc([C@H]3S[C@@H](C)C(=O)Nc4[nH]nc(C)c43)cc2)c1` gave a selectivity ratio at 24 h of 3.2.
In the case of `Cc1ccccc1COc1ccc([C@H]2S[C@@H](C)C(=O)Nc3[nH]nc(C)c32)cc1`, the selectivity ratio at 24 h is reported as > 5.2.

Tested on: not listed separately
Assay: Cytotoxicity against Swiss Webster mouse cardiac cells assessed as reduction in cell viability after 24 hrs by prestoblue assay
Type: cell-based, Cardiac Muscle Cell
Settings: read-out: LC50
In short: as §5
For `Cc1n[nH]c2c1[C@@H](c1ccc(OCc3ccccc3F)cc1)S[C@@H](C)C(=O)N2`, the CC50 at 24 h was > 200 µM.
Compound `Cc1cccc(COc2ccc([C@H]3S[C@@H](C)C(=O)Nc4[nH]nc(C)c43)cc2)c1` has a CC50 at 24 h of 66 µM.
With `Cc1ccccc1COc1ccc([C@H]2S[C@@H](C)C(=O)Nc3[nH]nc(C)c32)cc1` the CC50 at 24 h was > 200 µM.
